# Assay results as given in ChEMBL document CHEMBL2029242 (J Med Chem, 2012).
# Legend:
# [1] = Cmax in Sprague-Dawley rat at 10 mg/kg, po; type: ADME, organism-based; design: dose 10 mg/kg, route oral; settings: in vivo
# Outline: (§1)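 Single-dose PK. Rats: male Sprague−Dawley, jugular-catheterized, 1 mg/kg iv in 3:1 PEG400/water (n = 2) and 10 mg/kg po in Pharmatek #6 (n = 3). Female athymic nude mice: 100 mg/kg po in Pharmatek #6 (n = 3). Beagle dogs and male cynomolgus monkeys (n = 3): crossover, 1 mg/kg iv and 10 mg/kg po in 22% HPβCD, overnight fast. Plasma LC-MS/MS to 24 h; noncompartmental parameters, mean ± SD.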
# [2] = Tmax in Sprague-Dawley rat at 10 mg/kg, po; type: ADME, organism-based; design: dose 10 mg/kg, route oral; settings: in vivo
# Outline: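 Male Sprague-Dawley rats (250–350 g, jugular-catheterized) received a single dose either iv at 1 mg/kg in 3:1 PEG400/water (n = 2) or po at 10 mg/kg in Pharmatek #6 (n = 3). Plasma was sampled at 5 min (iv only), 15 and 30 min, and 1, 2, 4, 6 and 24 h. Samples were analyzed by LC-MS/MS after acetonitrile precipitation. Parameters came from noncompartmental linear-trapezoidal analysis of individual animals.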
# [3] = molecular target: Serine/threonine-protein kinase B-raf (Homo sapiens, UniProt P15056); test: Inhibition of wild type BRAF in human HEK293 cells after 1 hr by competition binding assay; type: cell-based
# Outline: (§2)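 KINOMEscan competition binding. Binding reactions ran at rt for 1 h. Unbound kinase was captured on an immobilized affinity ligand and quantified by qPCR. Each kinase was tested individually.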
# [4] = molecular target: Aurora kinase A (Homo sapiens, UniProt O14965); test: Inhibition of Aurora A in human HEK293 cells after 1 hr by competition binding assay; type: cell-based; outline: as §2
# [5] = molecular target: Mitogen-activated protein kinase 1 (Homo sapiens, UniProt P28482); test: Inhibition of ERK2 in human HEK293 cells after 1 hr by competition binding assay; type: cell-based; outline: as §2
# [6] = system: HT-144; test: Cytotoxicity against human HT144 cells expressing BRAF V600E mutant after 72 hrs by cell titer blue assay; type: functional, cell-based; settings: HT-144, 72 h
# Outline: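 Cells were grown in ATCC-recommended media and kept overnight in 0.5% serum. They were then exposed to compound for 72 h, and Cell Titer Blue was added for 3 h. EC50 came from fluorometric concentration−response curves, run in duplicate and repeated at least once.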
# [7] = Cmax in athymic nude mouse at 100 mg/kg, po; type: ADME, organism-based; design: dose 100 mg/kg, route oral; settings: in vivo; outline: as §1
# [8] = Intrinsic clearance in Cynomolgus monkey liver microsomes; type: ADME, Macaca fascicularis, Microsome
# Outline: (§3)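 Pooled liver microsomes (0.5 mg/mL) in 0.1 M phosphate pH 7.4 with 6.5 mM MgCl2 and compound at 1 μM (0.2% DMSO). NADPH (1 mM) started the reaction at 37 °C, with minus-NADPH and testosterone controls. Aliquots taken at 0, 5, 15, 30 and 60 min were quenched in acetonitrile; duplicates.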
# [9] = Half life in Cynomolgus monkey liver microsomes; type: ADME, Macaca fascicularis, Microsome; outline: as §3
# [10] = system: Mus musculus; test: Toxicity in athymic nude mouse xenografted with human COLO205 cells at 10 mg/kg, po bid for 14 days; type: organism-based, COLO 205; design: dose 10 mg/kg, route oral; settings: in vivo, 336 h
# Outline: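 Athymic nude mice (20–25 g) were inoculated subcutaneously in the flank with 1×10^6 Colo-205 cells. At 150–200 mm3 they were randomized (n = 10/group) to oral vehicle (22% HPβCD) or 10, 30 or 100 mg/kg BID for 14 days. Calipers were used three times weekly. Body weight and behavior were monitored, with 7–10 days of follow-up after dosing. Partial regression meant volume falling in ≥3 successive measurements, ending below baseline but still palpable.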
# Sequence of Serine/threonine-protein kinase B-raf (P15056 whole entry): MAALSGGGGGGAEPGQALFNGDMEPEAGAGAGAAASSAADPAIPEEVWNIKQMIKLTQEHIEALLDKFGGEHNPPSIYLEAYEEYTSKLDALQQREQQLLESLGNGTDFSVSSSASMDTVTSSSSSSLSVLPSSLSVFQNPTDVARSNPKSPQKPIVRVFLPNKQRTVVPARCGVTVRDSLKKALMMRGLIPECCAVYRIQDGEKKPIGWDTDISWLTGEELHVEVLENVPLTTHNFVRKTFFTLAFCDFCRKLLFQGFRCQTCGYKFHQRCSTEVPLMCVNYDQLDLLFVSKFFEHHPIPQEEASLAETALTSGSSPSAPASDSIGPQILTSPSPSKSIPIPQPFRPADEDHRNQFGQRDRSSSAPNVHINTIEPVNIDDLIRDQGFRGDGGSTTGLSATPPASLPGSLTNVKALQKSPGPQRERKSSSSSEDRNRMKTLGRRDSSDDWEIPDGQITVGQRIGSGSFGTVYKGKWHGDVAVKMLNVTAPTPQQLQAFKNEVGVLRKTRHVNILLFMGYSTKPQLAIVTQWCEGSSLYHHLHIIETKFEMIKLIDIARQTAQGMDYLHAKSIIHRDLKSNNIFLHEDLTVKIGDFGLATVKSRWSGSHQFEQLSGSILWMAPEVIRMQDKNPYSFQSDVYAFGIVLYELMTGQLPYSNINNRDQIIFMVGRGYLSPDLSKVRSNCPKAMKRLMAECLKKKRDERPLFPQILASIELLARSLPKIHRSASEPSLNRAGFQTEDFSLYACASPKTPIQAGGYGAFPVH
# Sequence of Mitogen-activated protein kinase 1 (P28482 whole entry): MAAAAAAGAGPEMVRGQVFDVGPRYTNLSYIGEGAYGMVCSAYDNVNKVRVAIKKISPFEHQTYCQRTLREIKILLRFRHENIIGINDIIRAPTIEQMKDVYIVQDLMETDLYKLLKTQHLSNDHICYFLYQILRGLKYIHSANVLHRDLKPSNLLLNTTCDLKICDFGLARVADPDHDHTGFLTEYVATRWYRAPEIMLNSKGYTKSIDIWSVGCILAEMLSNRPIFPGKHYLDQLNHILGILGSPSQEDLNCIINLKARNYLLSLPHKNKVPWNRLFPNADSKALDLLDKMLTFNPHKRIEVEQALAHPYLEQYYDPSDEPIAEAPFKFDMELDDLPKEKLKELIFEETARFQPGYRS
# Sequence of Aurora kinase A (O14965 whole entry): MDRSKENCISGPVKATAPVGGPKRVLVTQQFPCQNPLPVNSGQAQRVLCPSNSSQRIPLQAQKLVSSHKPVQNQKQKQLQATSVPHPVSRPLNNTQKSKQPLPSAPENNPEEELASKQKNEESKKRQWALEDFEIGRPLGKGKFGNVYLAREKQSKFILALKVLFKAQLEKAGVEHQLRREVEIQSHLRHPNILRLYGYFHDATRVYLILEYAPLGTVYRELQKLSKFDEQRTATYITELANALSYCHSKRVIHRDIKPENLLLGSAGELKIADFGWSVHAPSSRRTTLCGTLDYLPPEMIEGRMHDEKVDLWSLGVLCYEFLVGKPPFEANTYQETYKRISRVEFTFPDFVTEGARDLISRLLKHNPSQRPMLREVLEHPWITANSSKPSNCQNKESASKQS
compound,measurement,setting,value
COc1cc2ncnc(Oc3cccc(NC(=O)Nc4cc(C(C)(C)C(F)(F)F)on4)c3)c2cc1OC [CEP-32496],Cmax,[1],6.5 µM
same,Tmax,[2],2 h
same,Kd,[3],36 nM
same,Kd,[4],> 10000 nM
same,Kd,[5],> 10000 nM
same,EC50,[6],228 nM
same,Cmax,[7],35.6 µM
same,CLH,[8],< 23 µL/min/mg
same,half-life,[9],> 1 h
same,Activity,[10],Non-toxic
